ChEMBL document CHEMBL3232734, “Nitric oxide (NO) releasing poly ADP-ribose polymerase 1 (PARP-1) inhibitors targeted to glutathione S-transferase P1-overexpressing cancer cells” (J Med Chem, 2014)
Active and inactive are the calls of the source. No cut-off for these calls is given here.

Columns and labels:
[1] = Prodrug activation assessed as GSH reactivity in aqueous phosphate buffer at pH 7.4 by UV-Visible spectrophotometer analysis; type: physicochemical
In short: (§1)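 UV–vis kinetics at 37 °C in 0.1 M phosphate buffer, pH 7.4, with 50 μM DTPA and 4 mM GSH, with or without 40 nM recombinant GSTP1 or GSTA1. Substrate (typically 10 μM) added after thermal equilibration. Ratios are k with enzyme over k with GSH alone.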

A549 [2] = assay: Anticancer activity against human A549 cells xenografted in NCr nu/nu athymic mouse assessed as reduction of tumor growth at 92 umol/kg, iv administered two times a week for 4 weeks; type: functional, organism-based
In short: (§2)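 A549 cells (RPMI 1640 + 10% FBS, ≤4 passages) harvested at 70–80% confluence, 5 × 10^6 cells in PBS implanted s.c.; at ~3 mm × 3 mm tumors, mice randomized into groups of 12. Tail-vein injection at 92 μmol/kg in 20 μL DMSO, twice weekly for 4 weeks; saline or DMSO controls. Tumors caliper-measured twice weekly, volume = π/2 × L × W². Tumors resected at end, frozen, extracted for metabolite analysis by LC/MS.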

A549 [3] = assay: Induction of apoptosis in human A549 cells assessed as cleaved PARP level after 8 hrs by immunoblot analysis; type: functional, cell-based
In short: (§3)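 A549 cells treated with compound, lysed and immunoblotted for cleaved caspase 8, caspases 3 and 7, and PARP (full-length and cleaved). Caspase 8 was read within 6 h at 1 μM. Representative of at least three independent experiments.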

A549 [4] = assay: Induction of apoptosis in human A549 cells assessed as cleaved PARP level by immunoblot analysis; type: functional, cell-based; in short: as §3
[5] = biological target: Poly [ADP-ribose] polymerase 1 (Homo sapiens, UniProt P09874); assay: Inhibition of PARP-1 (unknown origin) assessed as incorporation of biotinylated poly ADP-ribose onto histone proteins at 0.1 to 1000 nM by colorimetric analysis in presence of GSH and GSTP1
In short: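 PARP activity measured with a colorimetric histone biotinylated poly(ADP-ribose) incorporation kit. GSH (4 mM) with or without 40 nM GSTP1 in PBS pH 7.4 was preincubated 10 min at 37 °C. Reaction started by adding prodrug (10 μM substrate) and ran a further 10 min; absorbance read at 450 nm. Inhibitors tested over 0.01 nM–1 μM.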

A549 [6] = assay: Induction of endoplasmic reticulum stress in human A549 cells assessed as protein glutathionylation after 8 hrs by immunoblot analysis; type: functional, cell-based
A549 [7] = assay: Induction of apoptosis in human A549 cells assessed as cleaved caspase 7 level by immunoblot analysis; type: functional, cell-based; in short: as §3
Mus musculus = assay: Systemic toxicity in NCr nu/nu athymic mouse xenografted with human A549 cells assessed as body weight at 92 umol/kg, iv administered two times a week for 4 weeks (reference value: 25.0 +/-0.78 gms); type: organism-based; details: in vivo, 672 h
[8] = biological target: T1, Glutathione S-transferase A1 (Homo sapiens, UniProt P08263); assay: Ratio of prodrug activation in presence of GSH and recombinant GSTA1 (unknown origin) to prodrug activation in presence of GSH by UV-Visible spectrophotometry
T1 sequence (P08263 whole entry): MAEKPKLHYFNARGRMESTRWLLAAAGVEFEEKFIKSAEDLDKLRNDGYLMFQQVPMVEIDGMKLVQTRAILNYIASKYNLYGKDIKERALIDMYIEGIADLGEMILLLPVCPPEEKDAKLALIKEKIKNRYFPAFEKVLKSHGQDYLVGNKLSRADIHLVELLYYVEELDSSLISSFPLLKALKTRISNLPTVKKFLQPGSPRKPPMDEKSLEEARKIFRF
In short: as §1, with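 “equilibration. Absorbance followed at 302 nm; first-order rate from an exponential fit.” for “equilibration.”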

Tumour [9] = assay: Drug uptake in tumor of NCr nu/nu athymic mouse xenografted with human A549 cells at 92 umol/kg, iv administered two times a week for 4 weeks; type: ADME, organism-based, Neoplasm; details: in vivo, 672 h; in short: as §2
[10] = biological target: Eukaryotic translation initiation factor 2 subunit 1 (Homo sapiens) (UniProt P05198); assay: Induction of eIF2-alpha phosphorylation in human A549 cells by immunoblot analysis; type: cell-based
Tumour [11] = assay: Drug metabolism in tumor of NCr nu/nu athymic mouse xenografted with human A549 cells assessed as metabolite formation at 92 umol/kg, iv administered two times a week for 4 weeks; type: ADME, organism-based, Neoplasm; details: in vivo, 672 h; in short: as §2
A549 [12] = assay: Induction of endoplasmic reticulum stress in human A549 cells assessed as upregulation of ATF4 protein expression by immunoblot analysis; type: functional, cell-based
A549 [13] = assay: Induction of endoplasmic reticulum stress in human A549 cells assessed as protein glutathionylation measured within 1 hr post-drug treatment by immunoblot analysis; type: functional, cell-based
A549 [14] = assay: Induction of endoplasmic reticulum stress in human A549 cells assessed as upregulation of CHOP protein expression by immunoblot analysis; type: functional, cell-based
[15] = biological target: Glutathione S-transferase P (Homo sapiens, UniProt P09211); assay: Ratio of prodrug activation in presence of GSH and recombinant GSTP1 (unknown origin) to prodrug activation in presence of GSH by UV-Visible spectrophotometry
In short: as §1, with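 “equilibration. Absorbance followed at 302 nm; first-order rate from an exponential fit.” for “equilibration.”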

A549 [16] = assay: Anticancer activity against human A549 cells assessed as reduction in number of colonies at 1 uM in presence of 3 nM proteasome inhibitor bortezomib by colony forming assay; type: functional, cell-based
In short: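 A549 colony forming assay after combined treatment with the proteasome inhibitor bortezomib.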

[17] = biological target: T2, MAP kinase p38 (Homo sapiens) (UniProt O15264+Q15759+Q16539+P53778); assay: Induction of p38 phosphorylation in human A549 cells after 8 hrs by immunoblot analysis; type: cell-based
In short: (§4)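 A549 cells treated with compound and p38 phosphorylation followed by immunoblot from 15 min to 8 h after the start of treatment. At least three independent experiments.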

A549 [18] = assay: Drug metabolism in human A549 cells assessed as nitric oxide release at 10 uM by LC/MS/MS analysis in presence of GSH/GSTP1; type: ADME, cell-based; details: a549, 10 µM
In short: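 A549 cells were plated in 75 cm2 flasks and grown overnight at 37 °C, then treated with 10 μM compound for varying times up to 1 h. Cells were lysed in 10 mM HCl/acetonitrile, 5-sulfosalicylic acid was added, and the precipitate was spun off at 12000g for 15 min. Supernatant was filtered and metabolites were identified by positive-ion LC/MS/MS (Q-TOF, C18, water/acetonitrile/0.1% formic acid gradient).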

A549 [19] = assay: Induction of apoptosis in human A549 cells assessed as cleaved caspase 8 level at 1 uM within 6 hrs after drug treatment by immunoblot analysis; type: functional, cell-based; in short: as §3
A549 [20] = assay: Induction of endoplasmic reticulum stress in human A549 cells assessed as upregulation of BiP protein expression by immunoblot analysis; type: functional, cell-based
[21] = biological target: T2, MAP kinase p38 (Homo sapiens); assay: Induction of p38 phosphorylation in human A549 cells within 15 mins after drug treatment by immunoblot analysis; type: cell-based; in short: as §4
U-937 = assay: Drug metabolism in human U937 cells assessed as nitric oxide release at 5 uM by LC/MS/MS analysis in presence of GSH/GSTP1; details: u-937, 5 µM
A549 [22] = assay: Induction of apoptosis in human A549 cells assessed as cleaved caspase 3 level by immunoblot analysis; type: functional, cell-based; in short: as §3

Chain of Eukaryotic translation initiation factor 2 subunit 1 (Homo sapiens) (P05198 whole entry): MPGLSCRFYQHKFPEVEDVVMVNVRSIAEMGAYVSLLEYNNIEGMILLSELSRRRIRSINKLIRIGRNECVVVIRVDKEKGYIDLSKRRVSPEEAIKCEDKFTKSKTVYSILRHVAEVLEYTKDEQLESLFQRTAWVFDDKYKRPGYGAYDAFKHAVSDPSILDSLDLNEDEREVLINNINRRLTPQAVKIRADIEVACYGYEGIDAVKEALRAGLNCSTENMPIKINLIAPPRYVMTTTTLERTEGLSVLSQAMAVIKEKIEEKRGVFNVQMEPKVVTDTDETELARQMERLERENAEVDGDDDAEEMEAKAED
Chain of Glutathione S-transferase P (P09211 whole entry): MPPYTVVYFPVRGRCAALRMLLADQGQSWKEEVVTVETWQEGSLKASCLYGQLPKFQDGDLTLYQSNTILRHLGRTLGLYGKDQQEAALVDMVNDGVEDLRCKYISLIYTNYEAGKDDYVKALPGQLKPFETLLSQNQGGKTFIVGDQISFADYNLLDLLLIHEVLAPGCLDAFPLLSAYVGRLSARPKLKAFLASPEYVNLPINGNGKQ
Chain of Poly [ADP-ribose] polymerase 1 (P09874 whole entry): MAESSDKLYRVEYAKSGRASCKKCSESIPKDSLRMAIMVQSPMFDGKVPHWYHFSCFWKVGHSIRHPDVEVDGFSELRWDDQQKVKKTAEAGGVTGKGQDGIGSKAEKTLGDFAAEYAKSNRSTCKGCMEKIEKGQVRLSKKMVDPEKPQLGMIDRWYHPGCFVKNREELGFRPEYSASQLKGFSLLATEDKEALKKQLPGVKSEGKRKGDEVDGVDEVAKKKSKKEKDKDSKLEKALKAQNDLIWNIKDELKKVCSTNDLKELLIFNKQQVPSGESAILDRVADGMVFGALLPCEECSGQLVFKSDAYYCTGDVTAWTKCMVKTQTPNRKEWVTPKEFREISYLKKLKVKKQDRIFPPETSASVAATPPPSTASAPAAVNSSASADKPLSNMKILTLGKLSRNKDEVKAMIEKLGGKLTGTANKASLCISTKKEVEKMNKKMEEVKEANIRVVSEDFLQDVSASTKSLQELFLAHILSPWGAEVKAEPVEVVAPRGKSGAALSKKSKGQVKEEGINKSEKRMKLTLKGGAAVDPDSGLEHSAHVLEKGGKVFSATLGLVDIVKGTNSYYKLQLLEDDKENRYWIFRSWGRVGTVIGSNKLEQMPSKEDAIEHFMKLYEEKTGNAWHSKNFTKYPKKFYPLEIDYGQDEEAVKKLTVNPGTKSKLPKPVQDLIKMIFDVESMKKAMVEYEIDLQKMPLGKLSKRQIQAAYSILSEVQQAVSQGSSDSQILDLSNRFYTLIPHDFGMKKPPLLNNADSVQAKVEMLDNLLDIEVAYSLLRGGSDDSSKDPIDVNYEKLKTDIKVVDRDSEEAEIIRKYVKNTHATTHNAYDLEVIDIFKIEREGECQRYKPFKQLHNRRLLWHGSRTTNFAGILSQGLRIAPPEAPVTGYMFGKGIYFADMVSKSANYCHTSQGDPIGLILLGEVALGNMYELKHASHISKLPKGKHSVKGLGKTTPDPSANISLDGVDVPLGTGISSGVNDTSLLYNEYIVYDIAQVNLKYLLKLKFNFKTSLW

CN(C)/[N+]([O-])=N\Oc1cc(O/N=[N+](\[O-])N2CCN(C(=O)c3cc(Cc4n[nH]c(=O)c5ccccc45)ccc3F)CC2)c([N+](=O)[O-])cc1[N+](=O)[O-]
t1/2 [1]: 16 min | growth inhibition (GI) (A549 [2]): Active | Activity (A549 [3]): Active | Activity (A549 [4]): Active | inhibition [5]: Active | Activity (A549 [6]): inactive | Activity (A549 [7]): Active | Activity (Mus musculus): 25.3 g | Ratio [8]: 9.2 | Drug uptake (Tumour [9]): Active | Activity [10]: Active | Drug metabolism (Tumour [11]): metabolite_detected | Activity (A549 [12]): Active | Activity (A549 [13]): Active | Activity (A549 [14]): Active | Ratio [15]: 13.3 | inhibition (A549 [16]): Active | Activity [17]: Active | Drug metabolism (A549 [18]): metabolite_detected | Activity (A549 [19]): Active | Activity (A549 [20]): Active | Activity [21]: Active | Drug metabolism (U-937): metabolite_detected | Activity (A549 [22]): Active
